Results of several laboratories.
Dhodh: Dihydroorotate dehydrogenase (quinone), mitochondrial (Dhodh, Mus musculus, UniProt O35435)
ESR2: Estrogen receptor beta (ESR2, Homo sapiens, UniProt Q92731)
EPHX2: Bifunctional epoxide hydrolase 2 (EPHX2, Homo sapiens, UniProt P34913)

| Compound | target | effect on | action | technique | measurement | value |
| --- | --- | --- | --- | --- | --- | --- |
| O=c1c(O)c(-c2ccc(O)c(O)c2)oc2cc(O)ccc12 | Dual specificity mitogen-activated protein kinase kinase 4 (MAP2K4, Homo sapiens, UniProt P45985) | enzyme activity | inhibitor | ADP detection | IC50 | 2.9 µM |
| Cn1nc2c(=O)n(C3CC3)ncc2c1[C@](O)(c1cnc(C(F)(F)F)c(Cl)c1)C(F)(F)F | Dhodh | enzyme activity | inhibitor | absorbance | IC50 | > 30 µM |
| Oc1ccc2c3c(cnc2c1)-c1ccc(C(F)(F)F)cc1O[C@@H]3c1ccc(OCCN2CC(CF)C2)cc1 | ESR2 | ligand displacement |  | radioligand | Ki | 0.00011 µM |
| C[S+]([O-])CCCCN=C=S (stereo not drawn) | EPHX2 | enzyme activity | inhibitor | fluorescence | IC50 | 3.65 µM |
| O=C(Nc1ccc(-c2ccc3ncccc3c2)cc1)C1CCN(S(=O)(=O)c2ccccc2Cl)CC1 | EPHX2 | enzyme activity | inhibitor | fluorescence | IC50 | 0.0054 µM |
| CC[C@@](N)(c1cnc(C(F)(F)F)c(Cl)c1)c1c2ncn(C3CC3)c(=O)c2nn1C | Dhodh | enzyme activity | inhibitor | absorbance | IC50 | 6.7 µM |
| C[C@H]1CCC[C@@]2(C)CCCC[C@]12O | OR11A1 (Homo sapiens, UniProt Q9GZK7) | cAMP | agonist | luciferase | EC50 | 28 µM |
| N[C@@H](Cc1ccccc1)C(=O)O | Intestinal-type alkaline phosphatase (ALPI, Bos taurus, UniProt P19111) | enzyme activity | inhibitor |  | IC50 | 78.4 µM |
| C=CCN=C=S | EPHX2 | enzyme activity | inhibitor | fluorescence | IC50 | 11.6 µM |
| O=C(Nc1ccc(-c2cccc3ncccc23)cc1)C1CCN(S(=O)(=O)c2ccccc2Cl)CC1 | EPHX2 | enzyme activity | inhibitor | fluorescence | IC50 | 0.0017 µM |
| C[C@@H]1O[C@@H](O[C@@H]2[C@@H](O)[C@H](OCCc3ccc(O)c(O)c3)O[C@H](CO)[C@H]2OC(=O)/C=C/c2ccc(O)c(O)c2)[C@H](O)[C@H](O)[C@H]1O | Aldo-keto reductase family 1 member B1 (AKR1B1, Homo sapiens, UniProt P15121) | enzyme activity | inhibitor |  | IC50 | 1.17 µM |
| O=C1CC[C@H](N2Cc3cc(N4CCN(CC5CCN(c6ccc([C@@H]7c8ccc(O)cc8CC[C@@H]7c7ccccc7)cc6)CC5)CC4)ccc3C2=O)C(=O)N1 | ESR2 | ligand displacement |  | radioligand | IC50 | 0.005 µM |
